According to PubChem BioAssay AID504483 (The Scripps Research Institute Molecular Screening Center, 2011):
The source made the active and inactive calls.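 Rule for the calls: active = inhibition of the enzyme at or above 50% at 0.1 µM compound; inactive = the rest.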

Target: Platelet-activating factor acetylhydrolase (Mus musculus) (UniProt Q60963)
Assay: mouse pPAFAH inhibition, late-stage follow-up, selectivity assay for PAFAH2 inhibitor project, cell lysate, gel-based competitive ABPP, COS-7 proteome, fluorescence (AID 504483)
Conditions: murine pPAFAH, gel ABPP FP-Rh, at 1 µM (top of the series)
In short: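 Material: soluble COS-7 proteome expressing murine pPAFAH; medium: DPBS buffer; probe or stimulus: FP-Rh, 2 µM final; timing: compound 30 min at 25 °C, FP-Rh 30 min; technique: gel ABPP, in-gel fluorescence band density; control set: DMSO-only high, blank-gel background low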

Chain of Platelet-activating factor acetylhydrolase (Mus musculus) (Q60963 whole entry, looked up): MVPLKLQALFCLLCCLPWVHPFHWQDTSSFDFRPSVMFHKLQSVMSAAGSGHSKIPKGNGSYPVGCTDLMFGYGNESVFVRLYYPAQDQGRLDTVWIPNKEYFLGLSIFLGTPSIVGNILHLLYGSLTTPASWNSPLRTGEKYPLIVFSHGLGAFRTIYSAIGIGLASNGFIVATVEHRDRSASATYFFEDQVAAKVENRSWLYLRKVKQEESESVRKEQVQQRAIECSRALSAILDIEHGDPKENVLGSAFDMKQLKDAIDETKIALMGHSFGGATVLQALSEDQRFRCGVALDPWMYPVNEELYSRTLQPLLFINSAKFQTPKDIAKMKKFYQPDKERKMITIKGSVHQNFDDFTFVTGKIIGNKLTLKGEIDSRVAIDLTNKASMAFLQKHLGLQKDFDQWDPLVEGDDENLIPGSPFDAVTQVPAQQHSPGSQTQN

- inhibition: 85% (inactive)
Structure (SMILES): O=C(N1CCCC1)n1ncc(-c2ccc(-c3ccccc3)cc2)n1
